# Data from ChEMBL document CHEMBL1641580, “Identification of 3-phenylaminoquinolinium and 3-phenylaminopyridinium salts as new agents against opportunistic fungal pathogens” (Bioorg Med Chem, 2011).
# Activity calls are given as the source filed them. The calls are words filed in the database; no cut-off is given here.
# Legend:
# [1] = tested on: Aspergillus fumigatus; experiment: Antifungal activity against Aspergillus fumigatus ATCC 90906 assessed as inhibition of fungal growth by alamar blue assay; type: functional, organism-based; conditions: Aspergillus fumigatus, ATCC 90906; read-out: IC50
# Procedure, shortened: (§1)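 Broth microdilution modified from NCCLS. DMSO stocks serially diluted in saline and plated in duplicate. Inoculum set by 0.5 McFarland standard. Media: C. albicans in SDB or RPMI 1640; C. neoformans in SDB; A. fumigatus in RPMI-1640 + 5% Alamar Blue. Highest final concentration 20 µg/mL. Plates read before and after incubation by fluorescence 544ex/590em (A. fumigatus) or OD 630 nm. IC50 from percent growth vs concentration.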
# [2] = tested on: Candida albicans; experiment: Antifungal activity against Candida albicans ATCC 90028 by microscopy; type: functional
# Procedure, shortened: (§2)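 Modified NCCLS microdilution. Samples in DMSO serially diluted in saline and tested in duplicate against inocula standardized to 0.5 McFarland. Broths: C. albicans SDB or RPMI 1640; C. neoformans SDB; A. fumigatus YM broth. Highest final concentration 20 µg/mL. MIC read visually as the lowest concentration with no detectable growth (for Alamar Blue wells, no blue-to-pink change).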
# [3] = tested on: Aspergillus fumigatus; experiment: Antifungal activity against Aspergillus fumigatus ATCC 90906 at 20 ug/mL by microscopy; type: functional, organism-based; procedure, shortened: as §2
# [4] = tested on: Cryptococcus neoformans; experiment: Antifungal activity against Cryptococcus neoformans ATCC 90113 assessed as inhibition of fungal growth by alamar blue assay; type: functional, organism-based; procedure, shortened: as §1
# [5] = tested on: Candida albicans; experiment: Antifungal activity against Candida albicans ATCC 90028 at 20 ug/mL by microscopy; type: functional, organism-based; procedure, shortened: as §2
# [6] = tested on: Candida albicans; experiment: Antifungal activity against Candida albicans ATCC 90028 assessed as inhibition of fungal growth by alamar blue assay; type: functional, organism-based; procedure, shortened: as §1
# [7] = tested on: Aspergillus fumigatus; experiment: Fungicidal activity against Aspergillus fumigatus ATCC 90906 at 20 ug/mL; type: functional, organism-based
# [8] = tested on: Candida albicans; experiment: Fungicidal activity against Candida albicans ATCC 90028 at 20 ug/mL; type: functional, organism-based
# [9] = tested on: Candida albicans; experiment: Antifungal activity against Candida albicans ATCC 90028 assessed as inhibition of fungal growth at 20 ug/mL by alamar blue assay; type: functional, organism-based; procedure, shortened: as §1
# [10] = tested on: Cryptococcus neoformans; experiment: Fungicidal activity against Cryptococcus neoformans ATCC 90113; type: functional
# [11] = tested on: Cryptococcus neoformans; experiment: Antifungal activity against Cryptococcus neoformans ATCC 90113 by microscopy; type: functional
# Procedure, shortened: as §2, with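 “McFarland.” for “McFarland. Broths: C. albicans SDB or RPMI 1640; C. neoformans SDB; A. fumigatus YM broth.”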
# [12] = Cytotoxicity against african green monkey Vero cells after 48 hrs by neutral red assay; type: cell-based; conditions: chlorocebus sabaeus, read-out: TC50
# Procedure, shortened: (§3)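 Vero kidney fibroblasts seeded at 25,000 cells/well and grown 24 h, then exposed to samples up to 20 µg/ml for 48 h. Viable cells measured by neutral red assay. IC50 taken from growth-inhibition vs concentration curves. DMSO served as vehicle control.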
# [13] = tested on: Cryptococcus neoformans; experiment: Fungicidal activity against Cryptococcus neoformans ATCC 90113 at 20 ug/mL; type: functional, organism-based
# [14] = tested on: Cryptococcus neoformans; experiment: Antifungal activity against Cryptococcus neoformans ATCC 90113 at 20 ug/mL by microscopy; type: functional, organism-based; procedure, shortened: as §2
# [15] = tested on: Cryptococcus neoformans; experiment: Antifungal activity against Cryptococcus neoformans ATCC 90113 assessed as inhibition of fungal growth at 20 ug/mL by alamar blue assay; type: functional, organism-based; procedure, shortened: as §1
# [16] = tested on: Aspergillus fumigatus; experiment: Antifungal activity against Aspergillus fumigatus ATCC 90906 assessed as inhibition of fungal growth at 20 ug/mL by alamar blue assay; type: functional, organism-based; procedure, shortened: as §1
# [17] = tested on: Vero; experiment: Cytotoxicity against african green monkey Vero cells at 20 ug/mL after 48 hrs by neutral red assay; type: cell-based; conditions: chlorocebus sabaeus; procedure, shortened: as §3
# [18] = tested on: Cryptococcus neoformans; experiment: Antifungal activity against Cryptococcus neoformans at 20 ug/mL
# [19] = Cytotoxicity against african green monkey Vero cells; type: cell-based; conditions: chlorocebus sabaeus, read-out: TC50 (the source's name); procedure, shortened: as §3
# [20] = tested on: Candida albicans; experiment: Fungicidal activity against Candida albicans ATCC 90028; type: functional
# [21] = tested on: Aspergillus fumigatus; experiment: Fungicidal activity against Aspergillus fumigatus ATCC 90906; type: functional
# [22] = tested on: Aspergillus fumigatus; experiment: Antifungal activity against Aspergillus fumigatus ATCC 90906 by microscopy; type: functional; procedure, shortened: as §2
SMILES,MIC [2] [µg/mL],MIC [11] [µg/mL],Activity [3],IC50 [4] [µg/mL],Activity [5],IC50 [6] [µg/mL],Activity [7],Activity [8],inhibition [9],MFC [10] [µg/mL],CC50 at 48 h [12] [µg/mL],Activity [13],Activity [14],inhibition [15],inhibition [16],Activity [17],further results
C[n+]1cc(Nc2ccccc2Cl)cc2ccccc21.[I-],–,–,inactive,–,inactive,–,inactive,inactive,inactive,–,–,inactive,inactive,inactive,inactive,Non-toxic,–
C[n+]1cccc(Nc2ccccc2)c1.[I-],–,–,–,–,–,–,–,–,–,–,–,–,–,–,–,Non-toxic,–
C[n+]1cc(Nc2ccccc2)cc2ccccc21.[I-],–,–,inactive,–,inactive,–,inactive,inactive,inactive,–,–,inactive,inactive,inactive,inactive,Non-toxic,–
C[n+]1c2ccccc2cc2[n-]c3ccccc3c21 [CRYPTOLEPINE],–,20,–,–,–,20,–,–,–,–,–,–,–,–,–,–,MIC [18]: 12.5 µg/mL; CC50 [19]: 3.2 µg/mL
C[n+]1cc(Nc2ccc(Cl)cc2)cc2ccccc21.[I-],–,–,inactive,–,inactive,–,inactive,inactive,inactive,–,–,inactive,inactive,inactive,inactive,Non-toxic,–
C[n+]1cc(Nc2cccc(Cl)c2)cc2ccccc21.[I-],–,–,inactive,–,inactive,–,inactive,inactive,inactive,–,–,inactive,inactive,inactive,inactive,Non-toxic,–

# Now from value to molecule, other results behind:
MIC [2] [µg/mL],MIC [11] [µg/mL],SMILES,Activity [3],IC50 [4] [µg/mL],Activity [5],IC50 [6] [µg/mL],Activity [7],Activity [8],inhibition [9],MFC [10] [µg/mL],CC50 at 48 h [12] [µg/mL],Activity [13],Activity [14],inhibition [15],inhibition [16],Activity [17],further results
20,2.5,C[n+]1cccc(N(CCCCCC2CCCCC2)c2ccccc2)c1.[I-],inactive,1.5,inactive,8.3,inactive,inactive,inactive,2.5,> 10,–,–,–,–,–,IC50 [1]: 19.7 µg/mL
20,2.5,C[n+]1cccc(N(CCCCCC2CCCCC2)c2ccc(F)cc2)c1.[I-],inactive,1.4,inactive,9.6,inactive,inactive,inactive,2.5,> 10,–,–,–,inactive,–,–
–,5,C[n+]1cccc(N(CCCCCC2CCCCC2)c2cccc(C#N)c2)c1.[I-],–,3.5,inactive,–,–,inactive,inactive,5,> 10,–,–,–,inactive,–,–
0.6,–,C[C@@H]1[C@H](O)[C@@H](C)/C=C/C=C/C=C/C=C/C=C/C=C/C=C/[C@H](O[C@@H]2O[C@H](C)[C@@H](O)[C@H](N)[C@@H]2O)C[C@@H]2O[C@](O)(C[C@@H](O)C[C@@H](O)[C@H](O)CC[C@@H](O)C[C@@H](O)CC(=O)O[C@H]1C)C[C@H](O)[C@H]2C(=O)O [AMPHOTERICIN B],–,1.3,–,–,–,–,–,1,7.6,–,–,–,–,–,IC50 [1]: 0.7 µg/mL; MFC [20]: 1.3 µg/mL; MFC [21]: 5 µg/mL; CC50 [19]: 7.6 µg/mL; MIC [22]: 1.3 µg/mL
10,2.5,COc1ccc(N(CCCCCC2CCCCC2)c2ccc[n+](C)c2)cc1.[I-],–,1.4,–,5.1,–,–,–,2.5,> 10,–,–,–,inactive,–,MFC [20]: 20 µg/mL
20,5,COc1cccc(N(CCCCCC2CCCCC2)c2ccc[n+](C)c2)c1.[I-],–,3.6,–,8.9,–,–,–,5,> 10,–,–,–,inactive,–,MFC [20]: > 20 µg/mL
